Experimental data: ChEMBL document CHEMBL4346698, “Discovery and optimization of thienopyridine derivatives as novel urea transporter inhibitors” (Eur J Med Chem, 2019)
The source made the active and inactive calls. The calls are words filed in the database; no cut-off is given here.

Key:
Urea transporter 1 [1] = molecular target: T1, Urea transporter 1 (Rattus norvegicus, UniProt P97689); assay: Inhibition of urea transporter B in Sprague-Dawley rat erythrocytes incubated for 6 mins by spectrophotometric analysis based erythrocyte lysis assay; type: cell-based
T1 sequence (P97689 whole entry): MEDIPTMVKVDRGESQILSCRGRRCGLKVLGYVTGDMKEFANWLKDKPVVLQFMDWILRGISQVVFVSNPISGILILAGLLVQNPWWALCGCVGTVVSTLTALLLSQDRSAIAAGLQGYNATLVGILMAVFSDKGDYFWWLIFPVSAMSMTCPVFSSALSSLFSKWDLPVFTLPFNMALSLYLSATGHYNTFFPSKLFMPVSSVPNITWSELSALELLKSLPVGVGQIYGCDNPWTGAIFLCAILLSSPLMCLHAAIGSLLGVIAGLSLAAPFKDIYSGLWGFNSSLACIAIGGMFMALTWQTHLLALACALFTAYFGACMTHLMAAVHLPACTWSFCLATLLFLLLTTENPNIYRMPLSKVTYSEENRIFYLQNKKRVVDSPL
Outline: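 Blood came from 8-week-old male SD rats. Erythrocytes were held at 2% hematocrit in hyperosmolar PBS with 1.25 M urea and 5 mM glucose for 2 h at ambient temperature. Compound in DMSO was added for 6 min, then the cells were diluted 1:10 into isotonic PBS. Lysis was read as A710 within 5 min and normalised to same-plate no-lysis (isotonic PBS) and full-lysis (water) controls.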

Urea transporter 1 [2] = molecular target: T2, Urea transporter 1 (Homo sapiens, UniProt Q13336); assay: Inhibition of urea transporter B in human erythrocytes incubated for 6 mins by spectrophotometric analysis based erythrocyte lysis assay; type: cell-based
T2 sequence (Q13336 whole entry): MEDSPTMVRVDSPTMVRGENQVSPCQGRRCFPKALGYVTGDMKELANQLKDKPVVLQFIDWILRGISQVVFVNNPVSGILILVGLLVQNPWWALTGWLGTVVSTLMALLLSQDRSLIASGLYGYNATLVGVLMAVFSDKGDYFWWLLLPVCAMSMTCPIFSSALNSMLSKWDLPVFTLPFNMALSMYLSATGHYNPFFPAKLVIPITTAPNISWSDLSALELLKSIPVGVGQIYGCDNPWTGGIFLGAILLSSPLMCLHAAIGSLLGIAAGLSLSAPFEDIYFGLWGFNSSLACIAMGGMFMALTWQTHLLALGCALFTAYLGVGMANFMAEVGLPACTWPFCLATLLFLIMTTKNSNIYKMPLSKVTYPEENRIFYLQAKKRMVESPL

Rattus norvegicus = assay: Diuretic activity in Sprague-Dawley rat assessed as increase in urine output at 100 mg/kg, sc measured after 10 hrs; type: functional, organism-based
Outline: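 SD rats housed in metabolic cages received a subcutaneous injection of 100 mg/kg in 40% 2-hydroxypropyl-β-cyclodextrin, with the vehicle alone as control. Urine output was collected for 10 h after dosing. n=5, mean + SD.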

COC(=O)c1sc2nc(C)c(C(C)=O)cc2c1N
IC50 (Urea transporter 1 [1]): 0.91 µM

COC(=O)c1sc2nc(-c3ccccc3)ccc2c1N
IC50 (Urea transporter 1 [1]): 3.36 µM

COC(=O)c1sc2nc(C)c(-c3ccccc3)cc2c1N
IC50 (Urea transporter 1 [1]): 3.29 µM

COC(=O)c1sc2nc3ccc(C)cc3cc2c1N
IC50 (Urea transporter 1 [1]): 0.23 µM

COC(=O)CC(=O)c1sc2nc3ccc(OC)cc3cc2c1N
IC50 (Urea transporter 1 [1]): > 10 µM

COc1ccc2nc3sc(C(=O)N4CCOCC4)c(N)c3cc2c1
IC50 (Urea transporter 1 [1]): > 10 µM

COC(=O)c1sc2nc(C)c(NS(C)(=O)=O)cc2c1N
IC50 (Urea transporter 1 [1]): 6.42 µM

COC(=O)c1sc2nc(C)cc(C(F)(F)F)c2c1N
IC50 (Urea transporter 1 [1]): 6.12 µM

COC(=O)c1sc2nc(C(=O)N3CCOCC3)ccc2c1N
IC50 (Urea transporter 1 [1]): > 10 µM

COC(=O)c1sc2nc3ccccc3cc2c1N
IC50 (Urea transporter 1 [1]): 0.22 µM

COC(=O)c1sc2nc(C)c(NC(C)=O)cc2c1N
IC50 (Urea transporter 1 [1]): 3.47 µM

COC(=O)c1sc2nc(C)c(Br)cc2c1N
IC50 (Urea transporter 1 [1]): 8.47 µM

COC(=O)c1sc2nc(C)ccc2c1N
IC50 (Urea transporter 1 [1]): 1.3 µM

CC(=O)c1sc2nc3ccc(C)cc3cc2c1N
IC50 (Urea transporter 1 [2]): 1.72 µM
IC50 (Urea transporter 1 [1]): 3.51 µM

COC(=O)c1sc2nc(C)cc(C)c2c1N
IC50 (Urea transporter 1 [1]): 2.54 µM

COC(=O)c1sc2nc(C)c(N)cc2c1N
Activity (Rattus norvegicus): Active
IC50 (Urea transporter 1 [1]): 0.54 µM

CCc1cc2c(N)c(C(=O)OC)sc2nc1C
IC50 (Urea transporter 1 [1]): 0.71 µM

CCOC(=O)c1cnc2sc(C(=O)OC)c(N)c2c1
IC50 (Urea transporter 1 [1]): > 10 µM

COC(=O)c1sc2nc3ccc(OC)cc3cc2c1N
IC50 (Urea transporter 1 [1]): 0.22 µM

COc1ccc2nc3sc(C(N)=O)c(N)c3cc2c1
IC50 (Urea transporter 1 [1]): > 10 µM

COC(=O)c1sc2nc(C)c(F)cc2c1N
IC50 (Urea transporter 1 [1]): > 10 µM

CNC(=O)c1sc2nc3ccc(OC)cc3cc2c1N
IC50 (Urea transporter 1 [1]): > 10 µM

CNC(=O)c1cc2c(N)c(C(=O)OC)sc2nc1C
IC50 (Urea transporter 1 [1]): > 10 µM

COC(=O)c1sc2nc(C)c(OC)cc2c1N
IC50 (Urea transporter 1 [1]): 5.46 µM

COC(=O)c1sc2nc3c(C)cc(C)cc3cc2c1N
IC50 (Urea transporter 1 [1]): 0.61 µM

COC(=O)c1sc2nc3ccc(Br)cc3cc2c1N
IC50 (Urea transporter 1 [1]): 0.27 µM

COc1ccc2nc3sc(S(=O)(=O)N(C)C)c(N)c3cc2c1
IC50 (Urea transporter 1 [1]): > 10 µM

COC(=O)c1sc2nc(C)c([N+](=O)[O-])cc2c1N
IC50 (Urea transporter 1 [1]): > 10 µM

COC(=O)c1sc2nc(C)c(C(=O)N3CCOCC3)cc2c1N
IC50 (Urea transporter 1 [1]): > 10 µM

COc1ccc2nc3sc(C(=O)O)c(N)c3cc2c1
IC50 (Urea transporter 1 [1]): > 10 µM

COc1ccc2nc3sc(C(C)=O)c(N)c3cc2c1
IC50 (Urea transporter 1 [1]): 1.63 µM

COC(=O)c1sc2nc(C)c(N(C)C)cc2c1N
IC50 (Urea transporter 1 [1]): 3.75 µM

COC(=O)CNC(=O)c1sc2nc3ccc(OC)cc3cc2c1N
IC50 (Urea transporter 1 [1]): > 10 µM

CCNC(=O)c1cc2c(N)c(C(=O)OC)sc2nc1C
IC50 (Urea transporter 1 [1]): > 10 µM

COC(=O)c1sc2nc3ccc(F)cc3cc2c1N
IC50 (Urea transporter 1 [1]): 0.16 µM

CCOC(=O)c1sc2nc3ccc(OC)cc3cc2c1N
IC50 (Urea transporter 1 [1]): > 10 µM
